Measured values taken from ChEMBL document CHEMBL1641438, “In vitro efficacy of 7-benzylamino-1-isoquinolinamines against Plasmodium falciparum related to the efficacy of chalcones” (Bioorg Med Chem Lett, 2011).
Active and inactive are the calls of the source. The calls are words filed in the database; no cut-off is given here.

Key:
[1] = tested on: Plasmodium falciparum; test: Antimalarial activity against mefloquine-resistant, chloroquine-sensitive Plasmodium falciparum D6 assessed as inhibition of [3H]hypoxanthine uptake; assay type: functional, organism-based
[2] = tested on: Plasmodium falciparum; test: Antimalarial activity against multidrug-resistant Plasmodium falciparum TM91C235 assessed as inhibition of [3H]hypoxanthine uptake; assay type: functional, organism-based
[3] = tested on: Plasmodium falciparum; test: Antimalarial activity against chloroquine-resistant, mefloquine-sensitive Plasmodium falciparum W2 assessed as inhibition of [3H]hypoxanthine uptake; assay type: functional, organism-based
[4] = tested on: Plasmodium falciparum; test: Resistance index, ratio of IC50 for Plasmodium falciparum multidrug-resistant TM91C235 to IC50 for mefloquine-resistant, chloroquine-sensitive Plasmodium falciparum D6; assay type: functional
[5] = tested on: Plasmodium falciparum; test: Resistance index, ratio of IC50 for chloroquine-resistant, mefloquine-sensitive Plasmodium falciparum W2 to IC50 for mefloquine-resistant, chloroquine-sensitive Plasmodium falciparum D6; assay type: functional
[6] = tested on: Plasmodium falciparum; test: Antimalarial activity against mefloquine-resistant, chloroquine-sensitive Plasmodium falciparum D6 assessed as inhibition of [3H]hypoxanthine uptake in presence of 1 mM folinic acid; assay type: functional, organism-based
In short: (§1)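 Folinic acid reversal assay, adapted from a folic acid reversal method and run in normal plasma, to rule out DHFR inhibition. Parasite growth inhibition (IC50) is measured with 1 mM folinic acid present and compared with the IC50 obtained without folinic acid.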

[7] = tested on: Plasmodium falciparum; test: Antimalarial activity against multidrug-resistant Plasmodium falciparum TM91C235 assessed as inhibition of [3H]hypoxanthine uptake in presence of 1 mM folinic acid; assay type: functional, organism-based; in short: as §1

| Structure (SMILES) | IC50 [1] [nM] | IC50 [2] [nM] | IC50 [3] [nM] | Ratio IC50 [4] | Ratio IC50 [5] | Activity [6] | Activity [7] |
| --- | --- | --- | --- | --- | --- | --- | --- |
| Cl.Cl.Nc1nccc2ccc(NCc3ccccc3)cc12 | 212 | 486 | 1400 | 2.29 | 6.59 | – | – |
| Cl.Cl.Nc1nccc2ccc(NCc3cccc(C(F)(F)F)c3)cc12 | 50.1 | 71.9 | 260 | 1.44 | 5.2 | – | – |
| CCN(CC)CCCC(C)Nc1ccnc2cc(Cl)ccc12 (configuration not stated) | – | – | – | – | – | Active | Active |
| Cl.Cl.Cl.Cl.Nc1nccc2ccc(NCc3ccc(Cl)c(Cl)c3)cc12 | 69.1 | 111 | 455 | 1.6 | 6.58 | – | – |
| Cl.Cl.Nc1nccc2ccc(NCc3cccc(Br)c3)cc12 | 103 | 142 | 421 | 1.38 | 4.09 | – | – |
| Cl.Cl.Cl.Nc1nccc2ccc(NCc3ccc(Cl)cc3)cc12 | 73.6 | 205 | 417 | 2.78 | 5.67 | Active | Active |
| Nc1nc(N)c2cc(NCc3cccc(Br)c3)ccc2n1 | < 0.142 | 20.8 | 2.08 | 147 | 14.6 | – | – |
| CCc1nc(N)nc(N)c1-c1ccc(Cl)cc1 | – | – | – | – | – | inactive | inactive |
| OC(c1cc(C(F)(F)F)nc2c(C(F)(F)F)cccc12)C1CCCCN1 (configuration not stated) [MEFLOQUINE] | 20.1 | 37.4 | – | 1.85 | 0.289 | – | – |
| Cl.Cl.Cl.Nc1nccc2ccc(NCc3cccc(Cl)c3)cc12 | 64.8 | 158 | 359 | 2.44 | 5.55 | Active | Active |
